Most compounds without a hit are left out; they make up all but 4.5% or so of the library.
CHO parental Ca: signal in parental CHO cells, OX1R antagonist counter-screen; parental CHO-K1, ATP-induced calcium, Fluo-8 fluorescence; inhibition, % at 5.6 µM; 330,000 compounds, 0.63% hits;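 active means inhibition above that plate's mean sample inhibition plus 3 SD, cut at about 26% in these data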;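 further: 0% = ATP-challenged DMSO wells and 100% = DMSO wells without ATP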
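Assay system: parental CHO cells; Read-out basis: percent inhibition of ATP-evoked calcium rise, normalized to controls; Benchmarks: ATP and no-ATP DMSO wells; Compound dosing: single nominal dose of 5.6 µM per compound; Signal: Fluo-8 calcium dye fluorescence; Also added: ATP as calcium-mobilizing challenge; Repeats: singlicate.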
TAAR1 ag: agonists of human TAAR1. Q96RJ0. CHO RD-HGA16 TAAR1, Fluo-8 calcium fluorescence; vehicle wells 0%, saturating PEA agonist 100%. activation, % at 3 µM. AID 624467. 360,000 compounds, 0.99% hits;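 active means activation above the mean activation of all test compounds in the run plus 3 SD, cut at about 38% in these data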
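Assay system – CHO-derived RD-HGA16 cells with stable Gα16 and human TAAR1 · Compound dosing – one-point dosing at 3 µM (nominal) · Incubation – 17-24 h seeding, 75 min 37 °C dye, 30 min RT · Measured by – kinetic Fluo-8 calcium fluorescence · Control set – DMSO vehicle as 0%, PEA at EC100 as 100% · Repeats – single well for each compound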
TAAR1 antag: human TAAR1 antagonism; Q96RJ0; CHO RD-HGA16 TAAR1, Fluo-8 calcium fluorescence, antagonist; inhibition, % at 3 µM; 360,000 compounds, 1.5% hits; AID 624466;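 active means inhibition above a per-plate cutoff, the mean inhibition of test compounds on that plate plus 3 SD, cut at about 49% in these data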;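 further: 0% = DMSO plus EC80 beta-PEA response and 100% = DMSO alone without agonist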
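Test system – hTAAR1-expressing CHO RD-HGA16 cells, Gα16-coupled · Reagent – β-PEA at EC80 concentration, post-compound challenge · Compound dosing – 3 µM, single point · Timing – 140 s kinetic read after compound, 140 s after agonist · Detection – Fluo-8 intracellular calcium dye fluorescence, real-time kinetic reads · Control set – DMSO and EC80 PEA controls · Repeats – n of 1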
GPR7 antagonist: antagonists of human GPR7 (neuropeptides B/W receptor 1); P48145; GPR7-expressing cells, fluorescence antagonist assay; inhibition, % at 4.4 µM; 290,000 compounds, 1.1% hits; in the data active means inhibition above about 16%, passing the limit was not always enough;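 further: cells stimulated with the agonist NPW; 0% = agonist with vehicle and 100% = vehicle without agonist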
Target sequence (P48145 whole entry, looked up): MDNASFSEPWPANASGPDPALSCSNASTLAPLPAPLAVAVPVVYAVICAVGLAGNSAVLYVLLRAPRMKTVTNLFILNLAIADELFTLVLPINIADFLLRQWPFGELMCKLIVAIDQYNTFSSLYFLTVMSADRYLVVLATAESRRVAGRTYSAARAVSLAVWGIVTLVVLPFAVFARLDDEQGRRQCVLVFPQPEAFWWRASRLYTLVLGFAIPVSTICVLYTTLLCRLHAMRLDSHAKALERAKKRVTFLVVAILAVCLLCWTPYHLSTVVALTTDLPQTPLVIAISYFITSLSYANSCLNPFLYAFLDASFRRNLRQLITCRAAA
OX1R antag-1: human HCRTR1 antagonism | O43613 | CHO/OX1R cells, Fluo-8 calcium fluorescence, orexin A | inhibition, % at 5 µM | 330,000 compounds, 0.43% hits;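 active means inhibition above its plate's threshold, mean inhibition of all tested compounds on the plate plus 3 SD, cut at about 37% in these data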;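 further: 0% = orexin A challenge wells and 100% = SB-334867-A antagonist wells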
Target sequence (O43613 whole entry, looked up): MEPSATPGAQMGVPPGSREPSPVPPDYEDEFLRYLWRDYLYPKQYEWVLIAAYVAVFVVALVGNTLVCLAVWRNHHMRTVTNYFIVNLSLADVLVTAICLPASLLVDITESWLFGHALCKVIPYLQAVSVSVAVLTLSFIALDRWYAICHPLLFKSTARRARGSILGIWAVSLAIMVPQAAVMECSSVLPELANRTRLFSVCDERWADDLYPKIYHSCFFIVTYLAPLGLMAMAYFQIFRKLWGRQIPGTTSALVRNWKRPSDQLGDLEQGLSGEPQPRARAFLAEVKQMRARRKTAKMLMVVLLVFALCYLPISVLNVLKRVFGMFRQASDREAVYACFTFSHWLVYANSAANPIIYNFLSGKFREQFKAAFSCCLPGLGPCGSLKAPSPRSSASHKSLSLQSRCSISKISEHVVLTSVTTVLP
OX1R antag-2: OX1R (human) antagonism. O43613. OX1R-expressing cells, FRET antagonist read-out. inhibition, % at 6.6 µM. 330,000 compounds, 1.8% hits. AID 485270; in the data active means inhibition mostly above about 38%, no sharp cut-off; inactive means mostly below about 40%;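 further: 0% = agonist challenge alone and 100% = reference antagonist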
nonsel antag count: nonselective antagonist in TAAR1 antagonist counter-screen; shares compounds with TAAR1 antag; counterscreen cell line, calcium fluorescence, antagonist mode; inhibition, % at 3 µM; 2,400 compounds, 77% hits; AID 651780; in the data active means inhibition above about 22%;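 further: CHO-Ga16 host cells stimulated with ATP at an EC80 level; 0% = agonist EC80 plus vehicle and 100% = vehicle without agonist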
TAAR1 ant conf: human TAAR1 antagonism, confirmed. shares compounds with TAAR1 antag. TAAR1-expressing cells, fluorescence antagonist read-out. inhibition, % at 3 µM. 2,400 compounds, 40% hits. AID 651785; in the data active means inhibition above about 49%;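 further: CHO-Ga16 host cells challenged with agonist PEA near its EC80; 0% = agonist at EC80 plus vehicle and 100% = vehicle with no agonist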
Ga16 nonsel ag: nonselective Ga16 agonism, counter-screen. shares compounds with TAAR1 antag. Ga16-expressing cells, calcium fluorescence, agonist counterscreen. activation, % at 3 µM. 2,400 compounds, 18% hits. AID 651953; in the data active means activation above about 12%;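 further: 0% = vehicle wells and 100% = saturating stimulus response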
TAAR1 ag counter: TAAR1 agonism, antagonist counter-screen; activation, % at 3 µM; hTAAR1 cell line, fluorescence activation, agonist mode; 2,400 compounds, 2% hits; shares compounds with TAAR1 antag; AID 651955; in the data active means activation above about 37%;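 further: CHO cells stably expressing TAAR1 with calcium dye readout; 0% = DMSO vehicle and 100% = full agonist response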
An asterisk follows results filed as active; . = no result shown.

SMILES	CHO parental Ca	TAAR1 ag	TAAR1 antag	GPR7 antagonist	OX1R antag-1	OX1R antag-2	nonsel antag count	TAAR1 ant conf	Ga16 nonsel ag	TAAR1 ag counter
CCC(C(=O)OCC(=O)Nc1c(C)nn(-c2ccccc2)c1C)c1ccccc1 (stereo not drawn)	-23	9	35	.	-29	13	.	.	.	.
O=C(Nc1cc(-c2nc3ncccc3o2)ccc1Cl)c1cccs1	-23	6	60*	-9	-33	67*	12	26	4	1
COc1cccc(CNC(=O)[C@H]2CCCN2C(=O)[C@H]2CCCN2C(=O)c2ccc(C)c(C)c2)c1	.	0	-18	.	.	.	.	.	.	.
CCN(CC)S(=O)(=O)c1ccc(/C=C/C(=O)Nc2cccc(F)c2)cc1	-2	10	58*	10	-14	23	39*	62*	10	7
CN(C(=O)[C@H]1O[C@@H](n2cnc(C(N)=O)n2)[C@H](O)[C@@H]1O)c1ccccc1	.	2	-2	.	.	.	.	.	.	.
COc1ccc(/C=N/NC(=O)CSCC(=O)Nc2ccccc2)cc1	-10	2	-5	-10	-8	10	.	.	.	.
COc1ccccc1C#Cc1ccc2c(=O)c3ccccc3n(C)c2c1	-20	10	19	-3	-38	29	.	.	.	.
N#Cc1ccc(-c2c(-c3ccccc3)ncc3cc(F)ccc23)cc1	-29	1	59*	.	-16	12	18	44	1	3
COc1ccc(CNC(=O)COc2cc3c(c4oc(=O)cc(C)c24)CCC(C)(C)O3)cc1	21	-1	62*	16	-27	26	29*	45	6	6
CN1CCN(NC(=O)c2ccc(F)cc2)CC1	8	9	4	2	-18	2	.	.	.	.
Oc1ccc(/C=N/Nc2nc(-c3cccnc3)nc3ccccc23)c(O)c1	-14	15	81*	-15	-14	6	23*	44	8	10
COc1cccc2cc(-c3cc(=O)oc4ccc(O)cc34)oc12	-15	5	50*	-10	-33	8	17	24	4	1
COc1ccccc1NC(=O)c1ccc(NC(=O)COC(=O)CCC2CCCC2)cc1	-15	14	58*	-9	-17	3	19	17	3	6
COC(=O)c1cc(NC(=O)c2ccc(-c3ccccc3)cc2)ccc1Cl	-14	7	22	8	-14	44	.	.	.	.
COc1ccc(NS(=O)(=O)c2cccc(C(=O)N/N=C/c3ccc4c(c3)OCCO4)c2)cc1	-8	5	-2	6	-3	10	.	.	.	.
Cc1ccc(S(=O)(=O)N2CCN(C(=O)COC(=O)/C=C/c3ccc(OC(F)F)cc3)CC2)cc1	.	2	12	.	.	.	.	.	.	.
CC(=O)n1cc([C@@H]2C=C(C(=O)N3CCN(Cc4ccccc4)CC3)O[C@H](OCc3ccc(CO)cc3)C2)c2ccccc21	-30	15	52*	-9	-9	26	17	34	9	14
O=C(COc1ccc(-c2ccccc2)cc1)N/N=C/c1cc(O)ccc1Br	-20	-1	53*	-11	-34	19	22*	28	1	0
COc1cc2c(cc1NC(=O)COC(=O)Cn1cnc3ccccc31)oc1ccccc12	.	11	49*	-1	.	.	18	13	5	1
CCCN1C(=O)c2cc(C(=O)Nc3ccccc3OC)ccc2C1Nc1ccccc1OC (stereo not drawn)	-6	8	60*	-8	-7	-2	29*	43	5	4
Cc1ccc(C)c(Cn2cnc3c(nnn3-c3ccc(F)cc3)c2=O)c1	-4	30	72*	3	-14	0	12	37	2	10
CN(C)S(=O)(=O)c1cccc(C(=O)OCC(=O)c2ccc3c(c2)NC(=O)CO3)c1	-4	34	66*	-6	-14	14	28*	47	13*	12
COc1ccc(CN2C[C@]3(CO)O[C@@H](CO)C[C@@H]3S2(=O)=O)cc1	-7	1	-14	.	-7	9	.	.	.	.
O=C([C@H]1O[C@@H](n2ccc(=O)[nH]c2=O)[C@H](O)[C@@H]1O)N1CCSC1	.	2	-13	.	.	.	.	.	.	.
Cc1ccc(N(Cc2cc3ccc(C)cc3[nH]c2=O)C(=O)c2ccco2)c(C)c1	-23	0	104*	-7	-32	1	12	-1	3	5
SMILES	CHO parental Ca	TAAR1 ag	TAAR1 antag	GPR7 antagonist	OX1R antag-1	OX1R antag-2	nonsel antag count	TAAR1 ant conf	Ga16 nonsel ag	TAAR1 ag counter
COCCN(C(=O)Cc1cccs1)C(C(=O)NCc1ccc(OC)cc1)c1ccc(C(C)C)cc1 (stereo not drawn)	14	15	64*	0	20	11	29*	54*	10	13
CCOC(=O)CCP(=O)(O)C(C)(O)c1ccccc1 (stereo not drawn)	-2	6	107*	-3	-6	12	-1	-2	7	7
CC(=O)N1CCN(S(=O)(=O)c2cccc(C(=O)Nc3ccc(C)cn3)c2)CC1	-7	3	-16	-3	0	2	.	.	.	.
COCC1CCCCN1C(=O)c1cccc(OC2CCN(S(C)(=O)=O)CC2)c1 (stereo not drawn)	-2	1	-24	12	-4	7	.	.	.	.
CC(C)Cn1c(/C=C/c2ccccc2)nc2ccccc21	-42	2	-29	-11	-34	35	.	.	.	.
COCCn1c(-c2ccc(OC)cc2)nc2ccccc21	-14	1	6	-12	-32	32	.	.	.	.
O=C(Nc1ccc(NC(=S)NC(=O)c2ccccc2F)cc1)c1cccs1	0	11	52*	-3	-30	32	20	28	9	10
O=C(NCCc1ccc(Cl)cc1)C1CCN(S(=O)(=O)c2cccs2)CC1	4	13	61*	3	-7	6	19	50*	16*	28
COc1ccc(S(=O)(=O)N2CCCCCC2)cc1C(=O)N(C)CC(=O)Nc1ccc(Cl)c(Cl)c1	-12	4	7	.	-13	10	.	.	.	.
Cc1ccc2cccc(OCC(=O)Nc3cccc(S(=O)(=O)N4CCCC4)c3)c2n1	-10	15	75*	.	-8	19	34*	57*	9	7
